Key:
HepG2 cells [1] = experiment: cell viability assay; assay type: cell-based, human; conditions: 0–20 μM, 37 °C, 5% CO2, WST (Cell Counting Kit-8), absorbance at 450 nm
Outline: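 HepG2 cells plated at 1.0 × 10^4 cells/well and grown 24 h at 37 °C, 5% CO2. Medium replaced with 0–20 μM test compound for 24 or 72 h. Then fresh medium plus Cell Counting Kit-8 (WST) reagent, 4 h incubation, and absorbance read at 450 nm. Viability (%) is relative to untreated control cells set as 100%.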

MTs [2] = experiment: depolymerization/polymerization of MTs in living HepG2 cells; assay type: cell-based, human; conditions: 10 μM colchicine coincubated with 10 μM TP–TMR, 6 h, 37 °C
Outline: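 HepG2 cells expressing BacMam-delivered tubulin–GFP were coincubated with 10 μM test compound and 10 μM colchicine for 6 h at 37 °C under 5% CO2. Nuclei stained with Hoechst 33342 after a PBS wash. Compound and tubulin–GFP signals imaged by confocal microscopy to assess colocalization of compound fluorescence with microtubule fibres.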

MTs [3] = conditions: cited from earlier work
[4] = cited from earlier work
HepG2 cells [5] = experiment: cellular uptake by CLSM in HepG2 cells; assay type: cell-based, human; conditions: 10 μM, 6 h, 37 °C, 5% CO2; CLSM fluorescence imaging
Outline: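 HepG2 cells seeded on glass-bottom dishes at 2.0 × 10^4 cells/well, grown ~24 h, then transduced with BacMam tubulin–GFP for 24 h at 37 °C, 5% CO2. Incubated with 10 μM test compound in medium, PBS-washed, and nuclei stained with 5 μg/mL Hoechst 33342 for 10 min. Confocal imaging: compound ex 550/em 574 nm, GFP ex 489/em 510 nm.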

With COc1cc2c(c(OC)c1OC)-c1ccc(OC)c(=O)cc1[C@@H](NC(C)=O)CC2 [colchicine] the “cytotoxicity against HepG2 cells, 24 h” value (HepG2 cells [1]) was “clear cytotoxicity in a concentration-dependent manner” and the “effect on polymerization of MTs in HepG2 cells” value (MTs [2]) was “polymerization of MTs was inhibited”.
For CGGGKKHVPGGGSVQIVYKPVDL [TP], the “effect of binding on polymerization/depolymerization of MTs in vitro” value (MTs [3]) is given as “does not inhibit” and the water solubility [4] is given as “high water solubility at millimolar concentrations”.
For CC(=O)O[C@H]1C(=O)[C@@]2(C)[C@H]([C@H](OC(=O)c3ccccc3)[C@]3(O)C[C@H](OC(=O)[C@H](O)[C@@H](NC(=O)c4ccccc4)c4ccccc4)C(C)=C1C3(C)C)[C@]1(OC(C)=O)CO[C@@H]1C[C@@H]2O [taxol], the “cytotoxicity against HepG2 cells, 24 h” value (HepG2 cells [1]) was “clear cytotoxicity in a concentration-dependent manner”.
For “5(6)-carboxytetramethylrhodamine [TMR–COOH]”, the “cellular uptake into HepG2 cells” value (HepG2 cells [5]) was “not observed”.
